Measurements from article PMC2764298 (Biochemical and biophysical research communications, 2009).

How the values were obtained:
P-gp [1] = biological target: T1, P-gp (Homo sapiens, UniProt P08183); assay: rhodamine 123 accumulation assay by flow cytometry in MCF-7/DX1 cells; format: cell-based
Outline: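 P-gp-overexpressing MCF-7/DX1 breast adenocarcinoma cells, maintained with 1 µM doxorubicin. 125,000 cells in suspension loaded with 0.5 µg/mL (1.3 µM) rhodamine 123, alone or with test compound, 30–40 min, 37°C. Pelleted, then re-incubated 30–40 min, 37°C in fresh medium with test compound or 1 µM GF120918. Resuspended in ice-cold PBS pH 7.4; 488 nm laser, 530 band-pass (FL1), 10,000 cells/point. IC50 fitted from concentration series.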

P-gp ATPase activity = P-gp ATPase activity (Homo sapiens, UniProt P08183); assay: P-gp ATPase assay, crude High Five insect cell membranes; format: biochemical; settings: Pi release
P-gp [2] = biological target: T1, P-gp; assay: [3H]daunomycin radioactive substrate accumulation assay in MCF-7/DX1 cells; format: cell-based; settings: read-out: IC50, cellular accumulation of [3H]daunomycin, [3H]daunomycin 0.25 µCi/mL, scintillation counting

T1 sequence (P08183 whole entry): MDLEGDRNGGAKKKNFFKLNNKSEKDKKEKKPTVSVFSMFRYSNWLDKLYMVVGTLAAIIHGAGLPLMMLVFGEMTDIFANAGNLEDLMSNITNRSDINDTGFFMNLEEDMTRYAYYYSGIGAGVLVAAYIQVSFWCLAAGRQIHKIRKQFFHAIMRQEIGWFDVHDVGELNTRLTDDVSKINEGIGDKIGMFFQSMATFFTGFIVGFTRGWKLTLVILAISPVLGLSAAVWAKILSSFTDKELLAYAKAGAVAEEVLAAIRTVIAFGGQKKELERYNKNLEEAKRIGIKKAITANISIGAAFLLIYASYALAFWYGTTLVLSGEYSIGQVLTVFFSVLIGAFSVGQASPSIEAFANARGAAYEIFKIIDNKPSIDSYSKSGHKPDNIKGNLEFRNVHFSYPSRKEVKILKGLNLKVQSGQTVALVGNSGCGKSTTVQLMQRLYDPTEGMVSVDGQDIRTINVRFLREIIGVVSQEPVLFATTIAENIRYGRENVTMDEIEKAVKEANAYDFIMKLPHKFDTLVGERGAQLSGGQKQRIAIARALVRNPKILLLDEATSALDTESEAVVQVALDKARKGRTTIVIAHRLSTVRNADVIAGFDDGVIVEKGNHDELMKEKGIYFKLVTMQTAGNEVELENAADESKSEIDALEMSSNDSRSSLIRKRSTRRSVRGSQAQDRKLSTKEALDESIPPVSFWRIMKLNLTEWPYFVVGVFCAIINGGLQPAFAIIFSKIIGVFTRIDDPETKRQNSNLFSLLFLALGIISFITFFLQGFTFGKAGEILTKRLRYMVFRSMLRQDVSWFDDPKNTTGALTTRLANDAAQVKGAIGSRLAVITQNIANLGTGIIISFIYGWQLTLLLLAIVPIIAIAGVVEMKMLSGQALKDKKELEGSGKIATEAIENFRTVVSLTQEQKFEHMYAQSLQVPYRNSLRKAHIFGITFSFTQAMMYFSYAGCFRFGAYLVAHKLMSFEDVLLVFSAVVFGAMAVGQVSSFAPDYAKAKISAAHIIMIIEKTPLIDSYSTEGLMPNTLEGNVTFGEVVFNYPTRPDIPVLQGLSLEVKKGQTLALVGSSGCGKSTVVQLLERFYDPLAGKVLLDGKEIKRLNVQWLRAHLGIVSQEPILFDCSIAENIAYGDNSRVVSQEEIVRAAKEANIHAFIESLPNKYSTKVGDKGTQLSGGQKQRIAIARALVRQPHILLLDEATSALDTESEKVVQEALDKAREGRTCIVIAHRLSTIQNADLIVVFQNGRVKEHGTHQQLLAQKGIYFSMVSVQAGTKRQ
Chain of P-gp ATPase activity (P08183 whole entry): as above

SMILES	IC50 (P-gp [1])	more active than the known P-gp inhibitor GF120918 (rhodamine 123 accumulation) (P-gp [1]; MCF-7/DX1 cells, both at 1 µM)	effect on P-gp ATPase activity at low concentrations (P-gp ATPase activity; Gal-2 < 1 µM)	effect on P-gp ATPase activity at higher concentrations (P-gp ATPase activity; Gal-2 > 5 µM)	IC50 (P-gp [2])
COc1ccc2c3c1O[C@H]1C[C@@H](O)C=C[C@@]31CCN(C)C2 [galantamine, reference compound]	> 100000 nM				
COc1ccc2c3c1O[C@H]1C[C@@H](OC(=O)CCCCCCCCC(=O)O[C@H]4C=C[C@@]56CCN(C)Cc7ccc(OC)c(c75)O[C@H]6C4)C=C[C@@]31CCN(C)C2 [Gal-2]		approximately 20%	stimulated ATPase activity	ATPase stimulation was found to decrease in a concentration-dependent manner	2000 ± 400 nM
